Bioassay records (PubChem BioAssay)
MrgX1 agonist – agonists of human MrgX1 receptor; Q96LB2; 310,000 compounds, 0.44% hits; B-score at 10 µM; MrgX1-HEK293 cells, Fluo-4 calcium fluorescence, agonist mode; active compounds read high;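 active = calcium response B-score plate-corrected fluorescence ratio at least 3 library SD, with starting fluorescence B-score inside 5 SD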
Target sequence (Q96LB2 whole entry, looked up): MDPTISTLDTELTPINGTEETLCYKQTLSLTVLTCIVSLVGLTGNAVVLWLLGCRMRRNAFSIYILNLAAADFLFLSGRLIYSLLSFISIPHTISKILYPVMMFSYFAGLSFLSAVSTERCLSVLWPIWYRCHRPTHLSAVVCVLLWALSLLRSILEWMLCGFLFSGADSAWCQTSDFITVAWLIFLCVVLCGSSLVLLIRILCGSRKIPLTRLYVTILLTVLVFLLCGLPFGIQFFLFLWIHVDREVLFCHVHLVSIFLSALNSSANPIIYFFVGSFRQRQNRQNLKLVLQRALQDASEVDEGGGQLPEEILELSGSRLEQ
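Material: MrgX1-expressing HEK293 cells; input: 15,000 cells per well; doses: test compound given as first of three sequential additions; schedule: overnight plating before 1 h dye loading; technique: Fluo-4 NW calcium-flux fluorescence, kinetic read; evaluation: baseline-normalised fluorescence change ratio, B-scored; control set: plate-wise positive and negative controls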
MrgX1 PAM – human MrgX1 positive allosteric modulation, primary screen; Q96LB2; B-score at 10 µM; MrgX1-HEK293, Fluo-4 calcium flux, FDSS; active compounds read high; 310,000 compounds, 0.63% hits;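 active = plate-corrected calcium response at least 3 library SD above typical, normal starting fluorescence, not activating the receptor alone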;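 also: compound read alongside a low EC10 to EC30 dose of BAM8-22 agonist; peak minus trough fluorescence over baseline measured at the second addition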
RGS4 pot – RGS4 potentiation or activation; HEK293 M3R/inducible RGS4, carbachol calcium flux Fluo4; active compounds read low; B-score at 10 µM; 310,000 compounds, 0.92% hits;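 active = B-score of the integrated calcium signal more than 4 SD below the library mean, with starting fluorescence not abnormally high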;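 also: negative B-score means reduced calcium response which marks RGS4 activation or potentiation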
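Test system: HEK293 cells with stable M3R and inducible RGS4; also added: carbachol at ECmax as muscarinic agonist stimulus; schedule: dye loading 30 min 37 °C, buffer rest 30 min RT; technique: kinetic calcium fluorescence imaging with Fluo4-AM dye, 2 µM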
MrgX1 antagonist – human MrgX1 receptor antagonism, primary screen; Q96LB2; MRGX1-HEK293 calcium flux, Fluo-4, BAM8-22 antagonism; active compounds read low; B-score at 10 µM; 310,000 compounds, 1.3% hits; AID 588676;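 active = calcium-response B-score plate-corrected more than 3 library SD below zero, starting fluorescence within 5 deviations, no agonist response on first addition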;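 also: peak minus trough fluorescence over baseline after final BAM8-22 challenge near maximal dose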
RGS4 block – inhibitors of human RGS4; B-score at 10 µM; AID 463165; P49798; 310,000 compounds, 0.45% hits; HEK293 M3R/RGS4 inducible, Fluo-4 calcium flux; active compounds read high; triggered by carbachol at its EC20;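 active = B-score, a plate-corrected calcium signal, over three deviations above library mean, with baseline fluorescence within five deviations of library mean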;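 also: RGS4 expression induced by doxycycline in cells with stable M3 receptor; B-score is computed from the integrated fluorescence ratio over baseline after carbachol; higher B-score means a larger calcium signal and so more RGS4 inhibition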
Target sequence (P49798 whole entry, looked up): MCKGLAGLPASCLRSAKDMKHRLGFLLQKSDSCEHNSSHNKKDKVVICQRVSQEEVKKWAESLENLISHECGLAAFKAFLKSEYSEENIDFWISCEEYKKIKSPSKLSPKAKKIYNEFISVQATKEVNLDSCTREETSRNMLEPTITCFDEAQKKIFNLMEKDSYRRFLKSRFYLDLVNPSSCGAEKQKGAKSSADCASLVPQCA
MrgX1 allo conf – human MrgX1 positive allosteric modulation, re-confirmation. shares compounds with MrgX1 PAM. MrgX1-HEK293, Fluo-4 calcium fluorescence, FDSS. activation (ratio percentage), % at 10 µM. 1,200 compounds, 13% hits;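 active = ratio at least 3 SD above the weak peptide control, stable starting fluorescence, no direct agonism earlier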;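 also: compound followed by low BAM8-22 agonist challenge near EC20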
HEK293 Ca flux – counter-screen for MrgX1 antagonists: effect in parental HEK293 cells; shares compounds with MrgX1 antagonist; Fluo-4 calcium fluorescence, FDSS; fluorescence ratio F(max-min)/F0 at 10 µM; 4,000 compounds, 2% hits; AID 624111;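 active = duplicate-averaged calcium fluorescence ratio at least three times the standard deviation of buffer wells, a nonspecific response in parental cells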
HEK293 Ca counter – activity in parental HEK293 cells without MrgX1. parental HEK293 calcium flux, Fluo-4 fluorescence ratio; active compounds read high. 4,000 compounds, 0.4% hits. AID 624114. shares compounds with MrgX1 antagonist. fluorescence ratio F(max-min)/F0 at 10 µM;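 active = calcium fluorescence ratio, averaged over duplicates, at least 3 SD of the buffer-well ratio, meaning a nonspecific response in receptor-free cells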;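 also: untransfected parental HEK293 lacking MrgX1 used as counterscreen for MrgX1 allosteric activators; fluorescence change taken during the second addition on a kinetic imager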
HEK293 Ca cntr2 – activity in parental HEK293 cells lacking MrgX1 receptor. shares compounds with MrgX1 antagonist. Fluo-4 calcium fluorescence (FDSS); active compounds read high. fluorescence ratio F(max-min)/F0 at 10 µM. 4,000 compounds, 8.7% hits. AID 624115;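 active = calcium fluorescence ratio at least three times the spread of buffer wells, meaning a non-specific response in parental cells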
* marks the source's active call; other numbers are inactive results; i = inactive; nt = no result given. This is a sample that favours compounds with a hit; in the whole collection about 3.5% have one here.

SMILES | MrgX1 agonist | MrgX1 PAM | RGS4 pot | MrgX1 antagonist | RGS4 block | MrgX1 allo conf | HEK293 Ca flux | HEK293 Ca counter | HEK293 Ca cntr2
COc1ccc(CC(=O)NCC2(N3CCCCC3)CCCCC2)cc1 | i | i | i | i | i | nt | nt | nt | nt
CCCN(CC#CC(O)(c1ccccc1)c1cccnc1)CCC (centres undefined) | i | i | i | i | i | nt | nt | nt | nt
CCOc1cccc(NC(=O)CSc2nncn2N)c1 | i | 7.4* | i | i | i | i | i | i | i
CCN(CC)c1nc(C(N)=O)cc(-c2ccccc2)n1 | i | i | i | i | i | nt | nt | nt | nt
CCc1c(C)nc2cc(-c3ccc(OC)c(OC)c3)nn2c1N1CCCC1 | i | 17* | i | i | i | i | i | i | i
N=c1sccn1CC(=O)N1N=C(c2ccc(Cl)cc2)CC1c1ccco1 (centres undefined) | i | 21* | i | i | i | i | i | i | i
O=C(CCN1C(=O)S/C(=C\c2ccccc2)C1=O)Nc1ccc(O)cc1C(=O)O | i | i | i | i | i | nt | nt | nt | nt
O=C(C1=C(O)C(=O)N(Cc2ccco2)C1c1ccccc1F)c1cccs1 (centres undefined) | i | i | i | i | i | nt | nt | nt | nt
CC(=O)c1ccc(NS(=O)(=O)c2ccc3c(c2)N(C)CCO3)cc1 | i | i | i | i | i | nt | nt | nt | nt
CC(SCc1ccccc1)C(=O)NC1CCCC1 (centres undefined) | i | i | i | i | i | nt | nt | nt | nt
COc1ccc(N(CC(=O)NC2CCCCC2)C(=O)c2ccc(C)s2)cc1OC | i | i | i | i | i | nt | nt | nt | nt
CCOC(=O)C(Cc1ccccc1)C(=O)NCc1cccnc1 (centres undefined) | i | 14* | i | i | i | i | i | i | i
CCc1nn2c(N)c(/C=C3\C=Nc4ccccc43)c(=O)nc2s1 | i | 6.8* | i | i | i | 12%* | i | i | i
Cc1cc(NC(=O)c2cccc(S(=O)(=O)N3CC(c4ccccc4)CC3=O)c2)no1 (centres undefined) | i | 8.3* | i | i | i | i | i | i | i
CCOC(=O)c1sc(NC(=O)c2cccc(S(=O)(=O)N3CCN(C)CC3)c2)cc1C | i | i | i | i | i | nt | nt | nt | nt
CCOC(=O)c1ccc2c(c1)nc(-c1ccccn1)n2CC | i | 7.6* | i | i | i | i | i | i | i
O=C(NC1CCCC1)c1cc(S(=O)(=O)N2CCCC2)ccc1Cl | i | i | i | i | i | nt | nt | nt | nt
O=C1NC(=O)/C(=C\c2ccccc2OCc2ccccc2)S1 | i | i | i | i | i | nt | nt | nt | nt
CCOC(=O)C1(Cc2ccccc2C)CCCN(C(=O)c2ccccn2)C1 (centres undefined) | i | i | i | i | i | nt | nt | nt | nt
Cc1cc(C)n(/N=C/c2cc(Cl)cc(Cl)c2O)c(=O)c1 | i | 21* | i | i | i | i | 0.43* | i | 77*
COC(=O)CN1C(=O)[C@H]2[C@@H](/C=C/c3ccccc3)N3C(=O)CN(Cc4ccccc4)C(=O)[C@@]3(C)[C@H]2C1=O | i | i | i | i | i | nt | nt | nt | nt
Cc1c(C(C)(C)C)c(C=S)n2ccccc12 | i | 8.5* | i | i | i | i | i | i | i
COc1ccc(CC(=O)OCC(=O)Nc2ccc3c(c2)OCO3)cc1 | i | 10* | i | i | i | i | i | i | i
COc1ccc(N2CC(C(=O)Nc3cc(C)ccn3)CC2=O)cc1 (centres undefined) | i | 8.1* | i | i | i | i | i | i | i
COc1ccccc1-c1nc(COc2ccc(Cl)cc2Cl)no1 | i | i | i | i | i | nt | nt | nt | nt
SMILES | MrgX1 agonist | MrgX1 PAM | RGS4 pot | MrgX1 antagonist | RGS4 block | MrgX1 allo conf | HEK293 Ca flux | HEK293 Ca counter | HEK293 Ca cntr2
O=C(COC(=O)c1cc(=O)[nH]c2ccccc12)NC1CCCCCCC1 | i | 9.7* | i | i | i | i | i | i | i
CC1(C(=O)N/N=C/c2c(F)c(F)c(F)c(F)c2F)CC1(Cl)Cl (centres undefined) | i | 20* | i | i | i | i | i | i | i
CCc1ccc2[nH]c3nc(N/N=C/c4cccc(O)c4)nnc3c2c1 | i | i | i | i | i | nt | nt | nt | nt
Cc1ccccc1C(=O)Nc1cccc(C(=O)Nc2ccccc2C(=O)O)c1 | i | i | i | i | i | nt | nt | nt | nt
COc1ccc(CNc2cccc(F)c2)cc1Br | i | 6.5* | i | i | i | i | i | i | i
CC(C)c1cc(C(=O)N/N=C/C=C/c2ccccc2)n[nH]1 | i | i | i | i | i | nt | nt | nt | nt
CCS(=O)(=O)N1CCC(C(=O)NCCN2CCN(Cc3ccccc3)CC2)CC1 | i | i | i | i | i | nt | nt | nt | nt
CCCC/C(O)=C1\C(=O)CC(C)(C)CC1=Nc1ccccc1OC | i | i | i | i | i | nt | nt | nt | nt
c1nc(N2CCC3(CC2)OCCO3)c2c3c(sc2n1)CCCC3 | i | 17* | i | i | i | i | i | i | i
O=C(COc1cccc(-n2cnnn2)c1)NC1CCCCC1 | i | i | i | i | i | nt | nt | nt | nt
COc1cccc(CN2CCN(Cc3ccon3)CC2CCO)c1 (centres undefined) | i | i | i | i | i | nt | nt | nt | nt
O=C(Nc1nccs1)c1csc2c1CCCC2 | i | 12* | i | i | i | i | i | i | i
COc1ccc(-c2cc3nc4c(c(=O)n3[nH]2)CCC4)cc1 | i | i | i | i | i | nt | nt | nt | nt
O=C(O)CN1CCCCC1 | i | 9.7* | i | i | i | i | i | i | i
CC(=O)Nc1sc(/C(C#N)=C\c2cccc(Cl)c2)nc1-c1ccc(C)cc1 | i | 20* | i | i | i | i | 0.065* | i | 59*
COc1ccc(-c2cc(C(=O)NNC(=S)NC(=O)c3c(-c4ccccc4)noc3C)[nH]n2)cc1 | i | i | i | i | i | nt | nt | nt | nt
COc1ccccc1CN(C)CC(=O)Nc1ccccc1-c1ccccc1 | i | 10* | i | i | i | i | i | i | i
O=C(c1cccs1)N1CCc2c([nH]c3ccccc23)C1c1ccccn1 (centres undefined) | i | i | i | i | i | nt | nt | nt | nt
